Active and inactive are the calls of the source. The calls are words filed in the database; no cut-off is given here.
How the values were obtained:
[1] = molecular target: T1, Bile acid receptor (Homo sapiens) (UniProt Q96RI1); assay: Agonist activity at human Gal4-fused FXR assessed as luciferase activity at 0.03 to 10 uM by reporter gene assay; type: functional
T1 sequence (whole entry): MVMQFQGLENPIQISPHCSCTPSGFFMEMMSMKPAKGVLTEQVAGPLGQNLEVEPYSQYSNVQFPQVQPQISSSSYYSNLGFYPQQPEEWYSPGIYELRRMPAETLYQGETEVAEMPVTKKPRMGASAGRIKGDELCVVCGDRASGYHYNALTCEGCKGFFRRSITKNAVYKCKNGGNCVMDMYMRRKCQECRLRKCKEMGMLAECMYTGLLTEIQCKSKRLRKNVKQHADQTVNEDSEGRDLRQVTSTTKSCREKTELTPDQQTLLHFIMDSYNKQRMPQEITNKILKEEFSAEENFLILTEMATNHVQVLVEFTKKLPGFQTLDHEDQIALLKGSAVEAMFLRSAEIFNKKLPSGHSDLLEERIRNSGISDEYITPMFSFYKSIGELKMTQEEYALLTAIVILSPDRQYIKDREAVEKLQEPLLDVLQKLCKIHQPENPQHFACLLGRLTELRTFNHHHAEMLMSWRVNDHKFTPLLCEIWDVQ

[2] = tested on: Peritoneal macrophage cell; assay: Inhibition of LPS-induced IL-6 mRNA expression in LXRalpha-deficient C57BL/6J mouse peritoneal macrophages at 10 uM incubated for 6 hrs prior to LPS-challenge measured after 18 hrs by RT-PCR analysis; type: functional, cell-based
In short: (§1)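 Thioglycollate-elicited peritoneal macrophages (wild-type C57BL/6J or LXRα-null, 8–10 weeks) were plated at 4 × 10⁶/well and pretreated with compound 6 h before LPS 100 ng/mL. Cells were harvested after 18 h. il-6 and il-1β mRNA were measured by real-time quantitative PCR, normalized to GAPDH.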

[3] = tested on: Peritoneal macrophage cell; assay: Inhibition of LPS-induced IL-1beta mRNA expression in LXRalpha-deficient C57BL/6J mouse peritoneal macrophages at 10 uM incubated for 6 hrs prior to LPS-challenge measured after 18 hrs by RT-PCR analysis; type: functional, cell-based; in short: as §1
[4] = molecular target: T2, Retinoic acid receptor RXR-alpha (Homo sapiens) (UniProt P19793); assay: Antagonist activity at human Gal4-fused RXRalpha assessed as inhibition of SR11215-induced luciferase activity at 0.1 to 10 uM by reporter gene assay; type: functional
T2 sequence (whole entry): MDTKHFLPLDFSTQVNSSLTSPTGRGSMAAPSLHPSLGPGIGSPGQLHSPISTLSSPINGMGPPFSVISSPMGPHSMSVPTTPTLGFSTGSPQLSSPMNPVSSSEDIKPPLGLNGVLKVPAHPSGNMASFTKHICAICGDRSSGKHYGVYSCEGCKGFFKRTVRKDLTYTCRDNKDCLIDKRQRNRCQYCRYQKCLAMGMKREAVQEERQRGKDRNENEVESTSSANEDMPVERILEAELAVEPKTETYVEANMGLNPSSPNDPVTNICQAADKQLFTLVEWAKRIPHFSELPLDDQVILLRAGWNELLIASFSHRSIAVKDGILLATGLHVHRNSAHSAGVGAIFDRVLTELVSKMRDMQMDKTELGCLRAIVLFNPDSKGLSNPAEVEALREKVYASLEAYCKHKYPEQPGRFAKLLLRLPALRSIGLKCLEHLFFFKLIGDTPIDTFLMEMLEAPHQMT

[5] = molecular target: T2, Retinoic acid receptor RXR-alpha (Homo sapiens); assay: Agonist activity at human Gal4-fused RXRalpha assessed as luciferase activity at 0.1 to 10 uM by reporter gene assay; type: functional
[6] = molecular target: T3, Oxysterols receptor LXR-alpha (Homo sapiens) (UniProt Q13133); assay: Transactivational antagonist activity at human LXRalpha transfected in HEK293 cells coexpressing CMX-Gal4N-NCoR assessed as NCoR recruitment after 16 hrs by reporter gene assay; type: functional, cell-based
T3 sequence (whole entry): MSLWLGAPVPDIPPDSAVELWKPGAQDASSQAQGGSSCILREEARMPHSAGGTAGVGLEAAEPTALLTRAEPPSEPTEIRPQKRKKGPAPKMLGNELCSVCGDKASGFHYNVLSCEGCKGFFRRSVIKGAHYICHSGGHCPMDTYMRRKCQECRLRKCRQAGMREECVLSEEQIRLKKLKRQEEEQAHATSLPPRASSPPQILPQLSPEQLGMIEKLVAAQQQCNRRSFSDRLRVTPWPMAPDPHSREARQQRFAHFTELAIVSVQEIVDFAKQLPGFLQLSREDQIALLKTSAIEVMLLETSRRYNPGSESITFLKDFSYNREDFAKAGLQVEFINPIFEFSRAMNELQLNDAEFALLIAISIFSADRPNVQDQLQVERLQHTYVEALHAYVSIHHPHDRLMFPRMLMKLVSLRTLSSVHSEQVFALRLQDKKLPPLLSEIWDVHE
In short: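 Mammalian two-hybrid in HEK293 cells by calcium phosphate cotransfection: CMX-VP16N-hLXRα, Gal4N-fused SRC1, DRIP205, NCoR or SMRT (15 ng), tk-MH100×4-luc (50 ng) and CMX-β-gal (10 ng). Compound or DMSO added 8 h after transfection for 16 h. Luciferase was normalized to β-galactosidase, in triplicate.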

[7] = Transrepressional activity at LXR in C57BL/6J mouse peritoneal macrophages assessed as inhibition of LPS-induced IL-6 mRNA expression at 10 uM incubated for 6 hr prior to LPS-challenge measured after 18 hrs by RT-PCR analysis; in short: as §1
[8] = molecular target: T4, Oxysterols receptor LXR-beta (Homo sapiens, UniProt P55055); assay: Transactivational agonist activity at human LXRbeta transfected in HEK293 cells expressing CMX-Gal4N assessed as luciferase activity at 30 uM after 16 hrs by reporter gene assay; type: cell-based; details: hek293, 16 h
T4 sequence (P55055 whole entry): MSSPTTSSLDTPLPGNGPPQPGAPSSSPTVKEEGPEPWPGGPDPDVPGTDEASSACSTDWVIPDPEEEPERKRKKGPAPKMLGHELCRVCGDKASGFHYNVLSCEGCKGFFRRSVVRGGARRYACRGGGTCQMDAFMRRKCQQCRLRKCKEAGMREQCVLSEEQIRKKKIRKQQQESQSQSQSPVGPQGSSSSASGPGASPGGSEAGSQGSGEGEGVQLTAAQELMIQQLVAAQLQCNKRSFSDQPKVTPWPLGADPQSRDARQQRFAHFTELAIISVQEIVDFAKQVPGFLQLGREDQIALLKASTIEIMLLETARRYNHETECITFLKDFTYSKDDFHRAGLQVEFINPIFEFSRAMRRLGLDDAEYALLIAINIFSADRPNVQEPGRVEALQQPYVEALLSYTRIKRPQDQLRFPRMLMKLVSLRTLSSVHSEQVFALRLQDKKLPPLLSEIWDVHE

[9] = tested on: Peritoneal macrophage cell; assay: Inhibition of LPS-induced IL-6 production in LXRalpha,LXRbeta-deficient C57BL/6J mouse peritoneal macrophages at 10 uM incubated for 6 hrs prior to LPS-challenge measured after 18 hrs by ELISA; type: functional, cell-based
In short: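 Thioglycollate-elicited peritoneal macrophages came from 8–10-week LXRα/β-null mice on C57BL/6J background, harvested 4 days post-injection. They were adhered, rested 24 h and plated at 2 × 10⁵/well, then pretreated with compound 6 h before LPS 10 ng/mL. Supernatant mIL-6 was measured by ELISA after 18 h; means ± SE of ≥3 independent measurements, ANOVA.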

Activity [1]: inactive
inhibition [4]: inactive
Activity [5]: inactive
Activity [6]: Dose-dependent effect
inhibition [7]: Active
Activity [8]: Not Active
Compound: C=C1c2ccccc2C(=O)N(C)c2ccc(CC)cc21
inhibition [2]: inactive
inhibition [3]: inactive
inhibition [9]: inactive

From ChEMBL document CHEMBL2169742, “Design, synthesis, and biological evaluation of novel transrepression-selective liver X receptor (LXR) ligands with 5,11-dihydro-5-methyl-11-methylene-6H-dibenz[b,e]azepin-6-one skeleton” (J Med Chem, 2012)
